Results gathered from unrelated publications.
Compare with care: the assays were run in different laboratories.
Observed: cell growth or viability

SMILES | cell line | assay | conditions | quantity | value
Cc1nc(Nc2ccc3c(c2)C(C)(C)C(=O)N3C)c2ccccc2n1 | B16 | MTT |  | IC50 | 14 µM
Nc1ccc(/C=C/C(=O)N2CCc3c(oc4c(-c5ccc(F)cc5)cc(-c5ccc(C(=O)N6CCOCC6)nn5)cc34)C2)cn1 | BXPC-3 | CCK-8 | 72 h | IC50 | > 20 µM
COc1cc2c3c(n(CCCNC(C)C)c(=O)c2cc1OC)-c1nc2c(cc1C3=O)OCO2 | RD-ES | MTS | 72 h | IC50 | 0.031 µM
O=C(O)c1ccccc1Nc1cccc(C(F)(F)F)c1 | BXPC-3 | SRB | 48 h | GI50 | > 30 µM
CCNCCCn1c2c(c3cc(OC)c(OC)cc3c1=O)C(=O)c1cc3c(nc1-2)OCO3 | RD-ES | MTS | 72 h | IC50 | 0.02 µM
Cc1sc2c(c1C)C(c1ccc(Cl)cc1)=N[C@@H](CC(=O)NCCCCCCCCNC(=O)COc1cccc3c1C(=O)N(C1CCC(=O)NC1=O)C3=O)c1nnc(C)n1-2 (stereo partly drawn) | BXPC-3 | ATP luminescence |  | IC50 | 0.27 µM
Nc1ccc(/C=C/C(=O)N2CCc3c(oc4c(-c5ccc(F)cc5)cc(-c5ccc(C(=O)N6CCC(F)(F)CC6)nn5)cc34)C2)cn1 | BXPC-3 | CCK-8 | 72 h | IC50 | > 20 µM
COc1cc2c3c(n(CCCN4CCOCC4)c(=O)c2cc1OC)-c1nc2c(cc1C3=O)OCO2 | RD-ES | MTS | 72 h | IC50 | 0.608 µM
Cc1nc(Nc2ccc3c(c2)CC(=O)N3)c2ccccc2n1 | B16 | MTT |  | IC50 | 3.13 µM
C=CC(=O)NC1CCN(c2ncc3ncnc(Nc4ccc(Oc5ccc6c(c5)ncn6C)c(C)c4)c3n2)CC1 | NCI-H2172 |  |  | EC50 | 6.65 µM
Cc1nc(Nc2ccc3c(c2)/C(=C/c2ccccc2Cl)C(=O)N3)c2ccccc2n1 | B16 | MTT |  | IC50 | 3.34 µM
O=C(O)c1cccnc1Nc1cccc(C(F)(F)F)c1 | BXPC-3 | SRB | 48 h | GI50 | > 30 µM
